Test results published in ChEMBL document CHEMBL4689842, “EUbOPEN Chemogenomics Library wave 1” (2021).

System: HEK-293T
Assay: Multiplex assay against HEK293T;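 on Population Tubulin-Different-Phenotype (%): share of the cells with healthy nuclei that show this phenotype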
Format: toxicity, cell-based
Conditions: human
In short: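 On a CQ1 microscope at 37°C and 5% CO2, live cells were imaged after compound addition. They had been stained at seeding with Hoechst33342, BioTracker Green Microtubule Cytoskeleton Dye, MitoTracker Red and Annexin V Alexa Fluor 680. CellPathfinder machine-learning gating assigned cells to Hoechst high-intensity objects or normal cells, normal cells to healthy, pyknosed or fragmented nuclei, and pyknosed cells to mitotic or apoptotic. Tubulin, mitochondrial-mass and membrane-permeability phenotypes are per cents of healthy-nucleus cells.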

[1] = 12 h, 1 µM, compound concentration 1 uM, replicate 1
[2] = 12 h, 1 µM, compound concentration 1 uM, replicate 2
[3] = 12 h, 10 µM, compound concentration 10 uM, replicate 1
[4] = 12 h, 10 µM, compound concentration 10 uM, replicate 2
[5] = 24 h, 1 µM, compound concentration 1 uM, replicate 1
[6] = 24 h, 1 µM, compound concentration 1 uM, replicate 2
[7] = 24 h, 10 µM, compound concentration 10 uM, replicate 1
[8] = 24 h, 10 µM, compound concentration 10 uM, replicate 2
[9] = 48 h, 1 µM, compound concentration 1 uM, replicate 1
[10] = 48 h, 1 µM, compound concentration 1 uM, replicate 2
[11] = 48 h, 10 µM, compound concentration 10 uM, replicate 1
[12] = 48 h, 10 µM, compound concentration 10 uM, replicate 2

Compound: CCN1CCN(c2ccc(Nc3cc(N(C)C(=O)Nc4c(Cl)c(OC)cc(OC)c4Cl)ncn3)cc2)CC1 [INFIGRATINIB]
- Population Apoptotic (%) [1]: 26%
- Population Fragmented Nuclei (%) [1]: 18%
- Population Healthy Nuclei (%) [1]: 37%
- Population Hoechst High Intensity Objects (%) [1]: 19%
- Population Membrane Permeable-Phenotype (%) [1]: 18%
- Population Mitochondria Different-Phenotype (%) [1]: 14%
- Population Mitotic Cells (%) [1]: 73%
- Population Normal (%) [1]: 80%
- Population Pyknosed Nuclei (%) [1]: 44%
- Population Tubulin-Different-Phenotype (%) [1]: 52%
- Total Cell Count [1]: 470
- Population Apoptotic (%) [2]: 14%
- Population Fragmented Nuclei (%) [2]: 4%
- Population Healthy Nuclei (%) [2]: 84%
- Population Hoechst High Intensity Objects (%) [2]: 3%
- Population Membrane Permeable-Phenotype (%) [2]: 6%
- Population Mitochondria Different-Phenotype (%) [2]: 27%
- Population Mitotic Cells (%) [2]: 85%
- Population Normal (%) [2]: 96%
- Population Pyknosed Nuclei (%) [2]: 11%
- Population Tubulin-Different-Phenotype (%) [2]: 81%
- Total Cell Count [2]: 1084
- Population Apoptotic (%) [3]: 18%
- Population Fragmented Nuclei (%) [3]: 19%
- Population Healthy Nuclei (%) [3]: 56%
- Population Hoechst High Intensity Objects (%) [3]: 14%
- Population Membrane Permeable-Phenotype (%) [3]: 7%
- Population Mitochondria Different-Phenotype (%) [3]: 10%
- Population Mitotic Cells (%) [3]: 81%
- Population Normal (%) [3]: 85%
- Population Pyknosed Nuclei (%) [3]: 23%
- Population Tubulin-Different-Phenotype (%) [3]: 13%
- Total Cell Count [3]: 527
- Population Apoptotic (%) [4]: 9%
- Population Fragmented Nuclei (%) [4]: 7%
- Population Healthy Nuclei (%) [4]: 87%
- Population Hoechst High Intensity Objects (%) [4]: 2%
- Population Membrane Permeable-Phenotype (%) [4]: 5%
- Population Mitochondria Different-Phenotype (%) [4]: 11%
- Population Mitotic Cells (%) [4]: 90%
- Population Normal (%) [4]: 97%
- Population Pyknosed Nuclei (%) [4]: 5%
- Population Tubulin-Different-Phenotype (%) [4]: 24%
- Total Cell Count [4]: 1732
- Population Apoptotic (%) [5]: 37%
- Population Fragmented Nuclei (%) [5]: 16%
- Population Healthy Nuclei (%) [5]: 60%
- Population Hoechst High Intensity Objects (%) [5]: 19%
- Population Membrane Permeable-Phenotype (%) [5]: 10%
- Population Mitochondria Different-Phenotype (%) [5]: 31%
- Population Mitotic Cells (%) [5]: 62%
- Population Normal (%) [5]: 80%
- Population Pyknosed Nuclei (%) [5]: 23%
- Population Tubulin-Different-Phenotype (%) [5]: 78%
- Total Cell Count [5]: 436
- Population Apoptotic (%) [6]: 6%
- Population Fragmented Nuclei (%) [6]: 7%
- Population Healthy Nuclei (%) [6]: 82%
- Population Hoechst High Intensity Objects (%) [6]: 5%
- Population Membrane Permeable-Phenotype (%) [6]: 9%
- Population Mitochondria Different-Phenotype (%) [6]: 20%
- Population Mitotic Cells (%) [6]: 93%
- Population Normal (%) [6]: 94%
- Population Pyknosed Nuclei (%) [6]: 9%
- Population Tubulin-Different-Phenotype (%) [6]: 87%
- Total Cell Count [6]: 1343
- Population Apoptotic (%) [7]: 19%
- Population Fragmented Nuclei (%) [7]: 13%
- Population Healthy Nuclei (%) [7]: 76%
- Population Hoechst High Intensity Objects (%) [7]: 10%
- Population Membrane Permeable-Phenotype (%) [7]: 15%
- Population Mitochondria Different-Phenotype (%) [7]: 4%
- Population Mitotic Cells (%) [7]: 80%
- Population Normal (%) [7]: 89%
- Population Pyknosed Nuclei (%) [7]: 9%
- Population Tubulin-Different-Phenotype (%) [7]: 24%
- Total Cell Count [7]: 608
- Population Apoptotic (%) [8]: 10%
- Population Fragmented Nuclei (%) [8]: 23%
- Population Healthy Nuclei (%) [8]: 74%
- Population Hoechst High Intensity Objects (%) [8]: 4%
- Population Membrane Permeable-Phenotype (%) [8]: 11%
- Population Mitochondria Different-Phenotype (%) [8]: 2%
- Population Mitotic Cells (%) [8]: 90%
- Population Normal (%) [8]: 95%
- Population Pyknosed Nuclei (%) [8]: 2%
- Population Tubulin-Different-Phenotype (%) [8]: 26%
- Total Cell Count [8]: 3002

Compound: CN1CCC(=C2c3ccccc3CC(=O)c3sccc32)CC1.O=C(O)/C=C/C(=O)O [KETOTIFEN FUMARATE]
- Population Apoptotic (%) [1]: 46%
- Population Fragmented Nuclei (%) [1]: 10%
- Population Healthy Nuclei (%) [1]: 37%
- Population Hoechst High Intensity Objects (%) [1]: 13%
- Population Membrane Permeable-Phenotype (%) [1]: 5%
- Population Mitochondria Different-Phenotype (%) [1]: 73%
- Population Mitotic Cells (%) [1]: 53%
- Population Normal (%) [1]: 86%
- Population Pyknosed Nuclei (%) [1]: 51%
- Population Tubulin-Different-Phenotype (%) [1]: 40%
- Total Cell Count [1]: 288
- Population Apoptotic (%) [2]: 13%
- Population Fragmented Nuclei (%) [2]: 4%
- Population Healthy Nuclei (%) [2]: 40%
- Population Hoechst High Intensity Objects (%) [2]: 4%
- Population Membrane Permeable-Phenotype (%) [2]: 12%
- Population Mitochondria Different-Phenotype (%) [2]: 17%
- Population Mitotic Cells (%) [2]: 86%
- Population Normal (%) [2]: 95%
- Population Pyknosed Nuclei (%) [2]: 54%
- Population Tubulin-Different-Phenotype (%) [2]: 28%
- Total Cell Count [2]: 211
- Population Apoptotic (%) [3]: 71%
- Population Fragmented Nuclei (%) [3]: 11%
- Population Healthy Nuclei (%) [3]: 28%
- Population Hoechst High Intensity Objects (%) [3]: 10%
- Population Membrane Permeable-Phenotype (%) [3]: 4%
- Population Mitochondria Different-Phenotype (%) [3]: 98%
- Population Mitotic Cells (%) [3]: 28%
- Population Normal (%) [3]: 89%
- Population Pyknosed Nuclei (%) [3]: 60%
- Population Tubulin-Different-Phenotype (%) [3]: 97%
- Total Cell Count [3]: 298
- Population Apoptotic (%) [4]: 54%
- Population Fragmented Nuclei (%) [4]: 7%
- Population Healthy Nuclei (%) [4]: 22%
- Population Hoechst High Intensity Objects (%) [4]: 5%
- Population Membrane Permeable-Phenotype (%) [4]: 0%
- Population Mitochondria Different-Phenotype (%) [4]: 100%
- Population Mitotic Cells (%) [4]: 45%
- Population Normal (%) [4]: 94%
- Population Pyknosed Nuclei (%) [4]: 69%
- Population Tubulin-Different-Phenotype (%) [4]: 100%
- Total Cell Count [4]: 177
- Population Apoptotic (%) [5]: 50%
- Population Fragmented Nuclei (%) [5]: 12%
- Population Healthy Nuclei (%) [5]: 42%
- Population Hoechst High Intensity Objects (%) [5]: 8%
- Population Membrane Permeable-Phenotype (%) [5]: 7%
- Population Mitochondria Different-Phenotype (%) [5]: 67%
- Population Mitotic Cells (%) [5]: 49%
- Population Normal (%) [5]: 91%
- Population Pyknosed Nuclei (%) [5]: 44%
- Population Tubulin-Different-Phenotype (%) [5]: 49%
- Total Cell Count [5]: 307
- Population Apoptotic (%) [6]: 13%
- Population Fragmented Nuclei (%) [6]: 3%
- Population Healthy Nuclei (%) [6]: 55%
- Population Hoechst High Intensity Objects (%) [6]: 2%
- Population Membrane Permeable-Phenotype (%) [6]: 14%
- Population Mitochondria Different-Phenotype (%) [6]: 20%
- Population Mitotic Cells (%) [6]: 86%
- Population Normal (%) [6]: 97%
- Population Pyknosed Nuclei (%) [6]: 41%
- Population Tubulin-Different-Phenotype (%) [6]: 48%
- Total Cell Count [6]: 251
- Population Apoptotic (%) [7]: 75%
- Population Fragmented Nuclei (%) [7]: 12%
- Population Healthy Nuclei (%) [7]: 32%
- Population Hoechst High Intensity Objects (%) [7]: 11%
- Population Membrane Permeable-Phenotype (%) [7]: 1%
- Population Mitochondria Different-Phenotype (%) [7]: 97%
- Population Mitotic Cells (%) [7]: 24%
- Population Normal (%) [7]: 88%
- Population Pyknosed Nuclei (%) [7]: 55%
- Total Cell Count [7]: 313
- Population Apoptotic (%) [8]: 74%
- Population Fragmented Nuclei (%) [8]: 4%
- Population Healthy Nuclei (%) [8]: 35%
- Population Hoechst High Intensity Objects (%) [8]: 4%
- Population Membrane Permeable-Phenotype (%) [8]: 3%
- Population Mitochondria Different-Phenotype (%) [8]: 95%
- Population Mitotic Cells (%) [8]: 25%
- Population Normal (%) [8]: 95%
- Population Pyknosed Nuclei (%) [8]: 59%
- Population Tubulin-Different-Phenotype (%) [8]: 98%
- Total Cell Count [8]: 180
- Population Apoptotic (%) [9]: 35%
- Population Fragmented Nuclei (%) [9]: 12%
- Population Healthy Nuclei (%) [9]: 40%
- Population Hoechst High Intensity Objects (%) [9]: 15%
- Population Membrane Permeable-Phenotype (%) [9]: 7%
- Population Mitochondria Different-Phenotype (%) [9]: 52%
- Population Mitotic Cells (%) [9]: 64%
- Population Normal (%) [9]: 84%
- Population Pyknosed Nuclei (%) [9]: 46%
- Population Tubulin-Different-Phenotype (%) [9]: 52%
- Total Cell Count [9]: 369
- Population Apoptotic (%) [10]: 16%
- Population Fragmented Nuclei (%) [10]: 4%
- Population Healthy Nuclei (%) [10]: 79%
- Population Hoechst High Intensity Objects (%) [10]: 4%
- Population Membrane Permeable-Phenotype (%) [10]: 10%
- Population Mitochondria Different-Phenotype (%) [10]: 11%
- Population Mitotic Cells (%) [10]: 83%
- Population Normal (%) [10]: 95%
- Population Pyknosed Nuclei (%) [10]: 16%
- Population Tubulin-Different-Phenotype (%) [10]: 38%
- Total Cell Count [10]: 468
- Population Apoptotic (%) [11]: 71%
- Population Fragmented Nuclei (%) [11]: 21%
- Population Healthy Nuclei (%) [11]: 40%
- Population Hoechst High Intensity Objects (%) [11]: 13%
- Population Membrane Permeable-Phenotype (%) [11]: 2%
- Population Mitochondria Different-Phenotype (%) [11]: 93%
- Population Mitotic Cells (%) [11]: 28%
- Population Normal (%) [11]: 86%
- Population Pyknosed Nuclei (%) [11]: 38%
- Population Tubulin-Different-Phenotype (%) [11]: 95%
- Total Cell Count [11]: 362
- Population Apoptotic (%) [12]: 72%
- Population Fragmented Nuclei (%) [12]: 2%
- Population Healthy Nuclei (%) [12]: 70%
- Population Hoechst High Intensity Objects (%) [12]: 4%
- Population Membrane Permeable-Phenotype (%) [12]: 5%
- Population Mitochondria Different-Phenotype (%) [12]: 86%
- Population Mitotic Cells (%) [12]: 27%
- Population Normal (%) [12]: 95%
- Population Pyknosed Nuclei (%) [12]: 26%
- Population Tubulin-Different-Phenotype (%) [12]: 93%
- Total Cell Count [12]: 215
